From ChEMBL document CHEMBL3352533, “Multi-dimensional target profiling of N,4-diaryl-1,3-thiazole-2-amines as potent inhibitors of eicosanoid metabolism” (Eur J Med Chem, 2014) come the findings set out here.

A value given as a limit tells only on which side of the number the result lay.

Series [1] has as its target T1, Polyunsaturated fatty acid lipoxygenase ALOX12 (Homo sapiens) (UniProt P18054).
T1 sequence (whole entry): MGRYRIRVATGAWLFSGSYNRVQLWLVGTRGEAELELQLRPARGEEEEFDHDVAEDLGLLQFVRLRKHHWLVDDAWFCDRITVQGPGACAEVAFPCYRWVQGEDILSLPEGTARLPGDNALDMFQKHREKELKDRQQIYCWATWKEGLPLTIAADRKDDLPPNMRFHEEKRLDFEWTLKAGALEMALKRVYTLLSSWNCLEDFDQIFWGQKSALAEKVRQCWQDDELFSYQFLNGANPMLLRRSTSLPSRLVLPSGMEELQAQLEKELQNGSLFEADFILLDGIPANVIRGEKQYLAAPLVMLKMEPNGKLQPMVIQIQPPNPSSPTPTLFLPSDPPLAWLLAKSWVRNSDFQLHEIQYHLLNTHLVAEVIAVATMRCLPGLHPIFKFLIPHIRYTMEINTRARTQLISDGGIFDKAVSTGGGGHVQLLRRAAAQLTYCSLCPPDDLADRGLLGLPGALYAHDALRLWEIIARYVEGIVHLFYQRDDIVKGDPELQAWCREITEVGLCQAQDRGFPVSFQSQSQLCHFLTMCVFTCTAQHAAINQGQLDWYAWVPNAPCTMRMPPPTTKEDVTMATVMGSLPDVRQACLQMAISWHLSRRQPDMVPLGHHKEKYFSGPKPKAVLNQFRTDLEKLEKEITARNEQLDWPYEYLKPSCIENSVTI
Kind of series: Inhibition of 12-LO-mediated 12-HPETE formation in human platelets using arachidonic acid as substrate assessed as residual activity at 50 uM preincubated for 15 mins before substrate addition measured after 10 mins. The method in brief: (§1)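 Freshly isolated human platelets (10^8 in 1 ml PBS pH 7.4 with 1 mg/ml glucose and 1 mM CaCl2) preincubated with compound or DMSO 15 min at 37 °C, then 10 µM AA added; 10 min at 37 °C, stopped with ice-cold methanol. HPLC: 12-H(P)ETE for 12-LO, 12-HHT for COX-1; percent of DMSO control, n ≥ 3, mean ± S.E.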

Series [2] has as its target Prostaglandin G/H synthase 1 (Homo sapiens) (UniProt P23219). Put plainly: Inhibition of COX1 in human platelets using arachidonic acid as substrate assessed as residual activity at 50 uM preincubated for 15 mins before substrate addition measured after 10 mins. The essentials:
as §1

Series [3] concerns the target T2, Prostaglandin G/H synthase 2 (Homo sapiens) (UniProt P35354).
T2 sequence (whole entry): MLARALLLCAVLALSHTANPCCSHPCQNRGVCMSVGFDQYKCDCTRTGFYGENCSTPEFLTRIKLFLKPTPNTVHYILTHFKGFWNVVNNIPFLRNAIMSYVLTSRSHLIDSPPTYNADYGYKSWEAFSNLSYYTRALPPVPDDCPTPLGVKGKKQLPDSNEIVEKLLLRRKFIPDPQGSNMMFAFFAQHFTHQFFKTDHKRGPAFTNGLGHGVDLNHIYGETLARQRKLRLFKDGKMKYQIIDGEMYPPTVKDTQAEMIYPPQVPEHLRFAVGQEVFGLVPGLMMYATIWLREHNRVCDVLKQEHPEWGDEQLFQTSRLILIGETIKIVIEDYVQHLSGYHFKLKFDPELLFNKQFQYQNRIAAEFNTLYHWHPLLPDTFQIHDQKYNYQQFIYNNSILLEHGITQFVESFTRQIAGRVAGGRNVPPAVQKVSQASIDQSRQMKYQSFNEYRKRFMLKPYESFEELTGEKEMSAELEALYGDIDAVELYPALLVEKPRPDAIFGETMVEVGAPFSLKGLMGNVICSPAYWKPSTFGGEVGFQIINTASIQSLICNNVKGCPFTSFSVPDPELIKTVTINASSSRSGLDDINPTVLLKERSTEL
Kind of series: Inhibition of COX2-mediated PGE2 formation in IL1beta/TNFalpha-stimulated human HeLa cells using arachidonic acid as substrate assessed as residual activity at 50 uM measured after 30 mins by ELISA. The series is classed as cell-based. The essentials: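 HeLa cells (3 × 10^4/well) grown 24 h, then induced with 1 ng/ml IL1β and 5 ng/ml TNFα for 24 h; washed three times with PBS containing fatty-acid-free BSA 1 mg/ml. Medium with cytokines plus compound or DMSO for 30 min, stopped on ice; supernatant PGE2 by ELISA, percent of DMSO control. Three experiments, mean ± S.E.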
(In general: ELISA stands for enzyme-linked immunosorbent assay.)

The target of series [4] is T3, Polyunsaturated fatty acid lipoxygenase ALOX15 (Homo sapiens) (UniProt P16050).
T3 sequence (whole entry): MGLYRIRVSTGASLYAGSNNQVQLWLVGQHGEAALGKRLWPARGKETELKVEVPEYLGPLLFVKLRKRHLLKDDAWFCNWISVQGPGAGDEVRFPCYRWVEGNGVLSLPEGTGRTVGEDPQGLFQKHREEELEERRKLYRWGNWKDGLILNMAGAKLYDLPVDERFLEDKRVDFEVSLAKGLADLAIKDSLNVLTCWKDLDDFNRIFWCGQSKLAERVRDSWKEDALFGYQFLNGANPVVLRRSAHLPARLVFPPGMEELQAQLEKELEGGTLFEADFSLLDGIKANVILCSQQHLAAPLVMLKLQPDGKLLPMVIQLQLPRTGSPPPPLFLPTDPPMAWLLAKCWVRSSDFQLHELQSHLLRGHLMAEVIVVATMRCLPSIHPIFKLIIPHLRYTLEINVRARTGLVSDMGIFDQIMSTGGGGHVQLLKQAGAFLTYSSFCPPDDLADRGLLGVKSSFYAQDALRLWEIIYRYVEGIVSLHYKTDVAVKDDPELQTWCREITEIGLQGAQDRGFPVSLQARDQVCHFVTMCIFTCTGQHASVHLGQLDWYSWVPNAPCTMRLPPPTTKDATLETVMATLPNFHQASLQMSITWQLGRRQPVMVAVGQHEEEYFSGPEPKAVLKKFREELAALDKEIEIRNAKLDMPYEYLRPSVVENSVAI
Kind of series: Inhibition of 15-LO1-mediated 15-HPETE formation in human eosinophil using arachidonic acid as substrate assessed as residual activity at 50 uM preincubated for 15 mins before substrate addition measured after 10 mins. The method in brief:
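Freshly isolated human PMNL (5 × 10^6/ml PBS-glucose, 1 mM CaCl2), with 15-LO1 from contaminating eosinophils, preincubated with compound 15 min at 37 °C; stimulated with 2.5 µM A23187 plus 20 µM AA for 10 min at 37 °C, methanol stop. 15-H(P)ETE peak quantified by HPLC as percent of DMSO control; n ≥ 3, mean ± S.E.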

Series [5] can be described thus: Cytotoxicity against human U937 cells at 30 uM after 48 hrs by LDH assay. The settings on record: u-937, 48 h. The series is classed as cell-based. The method in brief: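 U937 cells (DSMZ; RPMI, 10% FCS, 37 °C, 5% CO2) seeded at 1.5 × 10^4 cells/well, exposed to test agent or DMSO vehicle for 48 h. Supernatant collected after centrifugation; LDH release quantified by kit, expressed relative to detergent-lysed maximum (100%). Three experiments, mean ± S.E.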

Prostaglandin G/H synthase 1 (Homo sapiens), sequence (P23219 whole entry): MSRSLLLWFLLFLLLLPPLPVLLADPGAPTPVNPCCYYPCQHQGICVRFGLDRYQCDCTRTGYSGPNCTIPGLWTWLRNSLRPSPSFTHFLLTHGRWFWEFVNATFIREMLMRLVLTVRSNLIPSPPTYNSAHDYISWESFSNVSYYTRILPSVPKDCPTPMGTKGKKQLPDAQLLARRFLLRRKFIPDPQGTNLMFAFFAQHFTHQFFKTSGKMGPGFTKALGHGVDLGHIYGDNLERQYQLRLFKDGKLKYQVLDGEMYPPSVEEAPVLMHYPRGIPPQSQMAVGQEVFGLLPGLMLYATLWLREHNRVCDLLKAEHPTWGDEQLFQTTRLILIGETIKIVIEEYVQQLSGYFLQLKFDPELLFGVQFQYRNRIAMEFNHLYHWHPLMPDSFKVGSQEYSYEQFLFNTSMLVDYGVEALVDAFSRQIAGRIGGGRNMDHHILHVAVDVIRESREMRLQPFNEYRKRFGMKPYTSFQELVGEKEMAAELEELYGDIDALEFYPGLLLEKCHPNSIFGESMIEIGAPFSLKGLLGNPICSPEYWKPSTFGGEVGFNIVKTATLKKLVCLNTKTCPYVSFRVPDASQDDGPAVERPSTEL

Regarding `COc1ccc(Nc2nc(-c3ccccc3)cs2)cc1`, the Activity is over 70% in series [1], 2.3% in series [2], 3.2% in series [3] and over 70% in series [4].

`COc1ccc(Nc2nc(-c3ccc(Cl)cc3)cs2)cc1`: the Activity in series [1] was over 70%; in series [2], 25.6%; in series [3], 3.7%; in series [4], over 70%; in series [5], 1.6%.

Consider `OC(c1ccc(Nc2nc(-c3ccc(Cl)cc3)cs2)cc1)(C(F)(F)F)C(F)(F)F`, for which the Activity in series [1] was over 70%; in series [2], 2.6%; in series [3], 42.9%; in series [4] it was over 70%; in series [5], 21.7%.

Consider `COc1ccccc1Nc1nc(-c2ccc(Cl)cc2)cs1`, for which the Activity in series [1] was over 70%; in series [2], 55.8%; in series [3] it was 5.3%; in series [4], over 70%.

Turning to `Oc1ccc(-c2csc(Nc3ccc(F)cc3)n2)cc1`, the Activity in series [1] amounted to 4.2%; in series [2] it was 2.1%; in series [3], 2.1%; in series [4], 53.7%.

With `COc1ccc(Nc2nc(-c3ccc(Cl)cc3)cs2)cc1OC`, the Activity in series [1] is over 70%; in series [3], 8.6%; in series [4] it was over 70%.

With `COc1ccc(Nc2nc(-c3ccc(Cl)cc3)cs2)c(OC)c1`, the Activity in series [1] is over 70%; in series [2], over 70%; in series [3] it was 18.4%; in series [4], over 70%.

With `Clc1ccc(-c2csc(Nc3ccccc3)n2)cc1`, the Activity was over 70% in series [1], 7.7% in series [2], 5% in series [3] and over 70% in series [4].

Take `O=S(=O)(c1ccc(-c2csc(Nc3ccc(Cl)cc3)n2)cc1)N1CCOCC1`: the Activity in series [1] is over 70%; in series [2], over 70%; in series [3], 39.1%; in series [4], 41.3%.

In the case of `CC(=O)c1ccc(Nc2nc(-c3ccc(F)cc3)cs2)cc1`, the Activity was over 70% in series [1], 56.1% in series [2], 9.1% in series [3] and over 70% in series [4].

Regarding `Clc1ccc(-c2csc(Nc3ccc(N4CCOCC4)cc3)n2)cc1`, the Activity in series [1], in series [2], in series [3] and in series [4] was over 70% throughout.

For `Oc1ccc(Nc2nc(-c3ccccc3)cs2)cc1`, the Activity was 34.9% in series [1]; 16.2% in series [2]; 3.1% in series [3]; 13% in series [4]; 5.5% in series [5].

For the compound `Oc1cccc(Nc2nc(-c3ccc(Cl)cc3)cs2)c1`, the Activity in series [1] is over 70%; in series [2] it was 19.5%; in series [3], 2.7%; in series [4] it was 57%.

On to `Cc1ccc(-c2csc(Nc3ccc(O)cc3)n2)cc1`, for which the Activity is over 70% in series [1]; 18.5% in series [2]; 3.4% in series [3]; 44.6% in series [4]; 14% in series [5].

As for `FC(F)(F)c1ccc(Nc2nc(-c3ccc(Cl)cc3)cs2)cc1`, the Activity in series [1] was over 70%; in series [2] it was 2.7%; in series [3], over 70%; in series [4], over 70%.

Regarding `CC(=O)c1cccc(Nc2nc(-c3ccc(Cl)cc3)cs2)c1`, the Activity in series [1] was over 70%; in series [2], 38.7%; in series [3], 59.9%; in series [4] it was over 70%.

On to `FC(F)(F)c1cc(Nc2nc(-c3ccc(Cl)cc3)cs2)cc(C(F)(F)F)c1`, for which the Activity was over 70% in series [1]; 13.7% in series [2]; 45.1% in series [3]; over 70% in series [4]; 18.2% in series [5].

Take `Clc1ccc(-c2csc(Nc3cc(Cl)cc(Cl)c3)n2)cc1`: the Activity in series [1] was over 70%; in series [2], 2.3%; in series [3], 30.9%; in series [4], over 70%.

On to `Oc1cccc(Nc2nc(-c3ccccc3)cs2)c1`, for which the Activity in series [1] was over 70%; in series [2] it was 4.1%; in series [3], 2.4%; in series [4], over 70%.

As to `CCOc1ccc(-c2csc(Nc3ccc(O)cc3)n2)cc1`, the Activity is over 70% in series [1], 16.6% in series [2], 2.1% in series [3] and over 70% in series [4].

On to `Clc1ccc(-c2csc(Nc3ccc4c(c3)OCCO4)n2)cc1`, for which the Activity was over 70% in series [1], 6% in series [2], 5.5% in series [3] and over 70% in series [4].

For the compound `COc1ccc(-c2csc(Nc3ccccc3)n2)cc1`, the Activity in series [1] is over 70%; in series [2] it was 2%; in series [3], 2.3%; in series [4], 50.3%.

As to `Clc1ccc(-c2csc(Nc3ccc4c(c3)OCO4)n2)cc1`, the Activity in series [1] was over 70%; in series [2] it was 3.2%; in series [3] it was 3.8%; in series [4], over 70%.

As to `FC(F)(F)Oc1ccc(Nc2nc(-c3ccc(Cl)cc3)cs2)cc1`, the Activity in series [1] was over 70%; in series [2], 1.1%; in series [3], 17.8%; in series [4], over 70%.

Turning to `Nc1ccc(-c2csc(Nc3ccc(O)cc3)n2)cc1`, the Activity in series [1] was over 70%; in series [2] it was 26.7%; in series [3], 3.3%; in series [4], over 70%.
